Source: paper PMC3880591 (Journal of medicinal chemistry, 2013)
Read-outs that look alike come from different tables or passages of the source.

Key:
Male Sprague Dawley rats = test: Intracranial self-stimulation; format: in vivo, rat; conditions: i.p., measured for 1 hr; for Effect on ICSS thresholds: butorphan 0.25-4.0 mg/kg, 8 1.0-30.0 mg/kg
Outline: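 Rats carried monopolar electrodes in the medial forebrain bundle (lateral hypothalamus). They were trained on FR1 at 141 Hz (500 ms trains) by the rate-frequency method until thresholds were stable (±10%, 4 days); N=6 per cohort. Baseline was the mean of the last two of three 15-min functions. Ascending i.p. doses were given in 20% DMSO/water or 0.9% saline, then four 15-min trials. Output was percent of baseline, by two-way repeated-measures ANOVA with Tukey.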

rats = conditions: ref 10b; cited from earlier work
[1] = tested on: morphine dependent monkeys; conditions: more potent (in contrast to cyclorphan); cited from earlier work
mice = conditions: cited from earlier work
human MOR [2] = molecular target: T1, human MOR (Homo sapiens, UniProt P35372); conditions: from [35S]GTPγS stimulation and inhibition data; cited from earlier work
human KOR [3] = molecular target: T2, human KOR (Homo sapiens, UniProt P41145); conditions: from [35S]GTPγS stimulation and inhibition data; cited from earlier work
human KOR [4] = molecular target: T2, human KOR; conditions: cited from earlier work
human KOR [5] = molecular target: T2, human KOR; test: Stimulation/inhibition of [35S]GTPγS binding mediated by the KOR; format: biochemical; conditions: from [35S]GTPγS stimulation and inhibition data
Outline: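 CHO membranes stably expressing human KOR (15 μg protein/tube) were incubated 60 min at 30 °C with 12 concentrations of test compound in 50 mM Tris–HCl, 3 mM MgCl2, 100 mM NaCl, 0.2 mM EGTA, pH 7.4, with 3 μM GDP and […] [35S]GTPγS. Antagonism was tested against 30 nM U50,488. Nonspecific binding used 10 μM GTPγS. After filtration and counting, results were expressed as % stimulation over basal; ≥3 experiments, triplicate.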

human MOR [6] = molecular target: T1, human MOR; test: Stimulation/inhibition of [35S]GTPγS binding mediated by the MOR; format: biochemical; conditions: from [35S]GTPγS stimulation and inhibition data
Outline: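 Membranes from CHO cells stably expressing human MOR (7.5 μg protein/tube) were incubated 60 min at 30 °C with 12 test compound concentrations in 50 mM Tris–HCl, 3 mM MgCl2, 100 mM NaCl, 0.2 mM EGTA, pH 7.4, plus 3 μM GDP and 80 pmol [35S]GTPγS. Antagonist mode used 200 nM DAMGO. Nonspecific binding was defined with 10 μM GTPγS. Filter-bound counts were given as % stimulation over basal; at least three experiments in triplicate.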

rhesus monkeys = conditions: cited from earlier work

T1 sequence (P35372 whole entry): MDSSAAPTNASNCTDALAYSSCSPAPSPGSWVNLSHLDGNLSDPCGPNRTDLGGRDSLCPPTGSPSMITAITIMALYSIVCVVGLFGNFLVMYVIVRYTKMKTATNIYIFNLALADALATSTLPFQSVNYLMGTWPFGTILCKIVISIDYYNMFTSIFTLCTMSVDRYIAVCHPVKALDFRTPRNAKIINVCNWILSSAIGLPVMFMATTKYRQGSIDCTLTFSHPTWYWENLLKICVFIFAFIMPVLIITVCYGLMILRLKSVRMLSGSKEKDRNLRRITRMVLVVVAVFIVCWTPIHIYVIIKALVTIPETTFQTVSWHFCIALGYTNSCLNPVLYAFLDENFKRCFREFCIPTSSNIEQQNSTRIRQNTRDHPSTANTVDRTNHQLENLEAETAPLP
T2 sequence (P41145 whole entry): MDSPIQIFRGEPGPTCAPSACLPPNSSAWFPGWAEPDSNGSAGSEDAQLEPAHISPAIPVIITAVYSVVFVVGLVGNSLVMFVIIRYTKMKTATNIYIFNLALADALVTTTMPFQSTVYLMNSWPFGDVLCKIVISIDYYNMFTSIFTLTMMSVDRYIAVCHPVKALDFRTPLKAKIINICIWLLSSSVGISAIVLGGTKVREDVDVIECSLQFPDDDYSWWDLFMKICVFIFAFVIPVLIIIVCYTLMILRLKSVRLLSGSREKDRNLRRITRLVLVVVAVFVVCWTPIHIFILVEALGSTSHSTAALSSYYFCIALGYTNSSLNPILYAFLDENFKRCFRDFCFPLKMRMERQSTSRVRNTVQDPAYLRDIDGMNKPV

## Oc1ccc2c(c1)[C@@]13CCCC[C@H]1[C@@H](C2)N(CC1CCC1)CC3 [Butorphan]
Male Sprague Dawley rats; 4.0 mg/kg
  Effect on maximum rates of responding: significantly decreased rates of responding
Male Sprague Dawley rats
  Effect on ICSS thresholds: no significant effect
rats
  Antinociception in the warm-water tail flick test: full antinociception
[1]
  Potency in suppressing abstinence: 40 times

## CCNc1nc2cc3c(cc2s1)C[C@@H]1[C@@H]2CCCC[C@]32CCN1CC1CC1 [Compound 1c]
mice
  Effect on morphine sensitization: inhibited morphine sensitization

## COc1ccc2c(c1)[C@]13CCN(CC4CC4)[C@H](C2)[C@@H]1Cc1sc(N)nc1C3 [Compound 7]
Human MOR [2]
  Pharmacological properties at the MOR (agonist/antagonist): agonist and antagonist properties
Human KOR [3]
  Pharmacological properties at the KOR (agonist/antagonist): full agonists
Human KOR [4]; ratio of Ki values
  Selectivity δ/κ: 7

## Nc1nc2c(s1)C[C@H]1[C@H]3Cc4ccc(O)cc4[C@@]1(CCN3CC1CC1)C2 [Compound 8]
Male Sprague Dawley rats
  Effect on ICSS thresholds: no significant effect
Human KOR [3]
  Pharmacological properties at the KOR (agonist/antagonist): both agonist and antagonist properties
Human KOR [4]; read-out: Ki [3H]U69,593 (κ), CHO membranes, human KOR, ± SEM
  Ki: 0.072 ± 0.0039 nM

## COc1ccc2c(c1)[C@]13CCN(CC4CC4)[C@H](C2)[C@@H]1Cc1sc(NC(C)=O)nc1C3 [Compound 10, 6,7-(2-N-Acetyl)aminothiazolo-N-cyclopropylmethyl-3-methoxymorphinan]
Human KOR [5]
  Pharmacological properties at the KOR (agonist/antagonist): full agonists
Human MOR [6]
  Pharmacological properties at the MOR (agonist/antagonist): agonist and antagonist properties

## CNc1nc2c(s1)C[C@H]1[C@H]3Cc4ccc(OC)cc4[C@@]1(CCN3CC1CC1)C2 [Compound 11, 6,7-(2-N-Methyl)aminothiazolo-N-cyclopropylmethyl-3-methoxymorphinan]
Human KOR [5]
  Pharmacological properties at the KOR (agonist/antagonist): full agonists
Human MOR [6]
  Pharmacological properties at the MOR (agonist/antagonist): agonist and antagonist properties

## Oc1ccc2c(c1)[C@@]13CCCC[C@H]1[C@@H](C2)N(CC1CC1)CC3 [Cyclorphan]
rats
  Antinociception in the warm-water tail flick test: partial effect
Rhesus monkeys
  Effect on cocaine self-administration: reduced cocaine self-administration
